The record followed here is ChEMBL document CHEMBL1821684, “A novel and efficient one-pot synthesis of symmetrical diamide (bis-amidate) prodrugs of acyclic nucleoside phosphonates and evaluation of their biological activities” (Eur J Med Chem, 2011).

For data set [1], the system named is Human immunodeficiency virus 1. Kind of data set: Antiviral activity against HIV1 3B infected in human MT-2 cells assessed as reduction in virus-induced cytopathic effect after 5 days by luminescence assay. It is filed as functional, organism-based. Conditions: Human immunodeficiency virus 1, 3B, MT2, 120 h. An outline of the steps: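 MT-2 cells were kept below 0.6 × 10^6 cells/mL and infected in bulk with HIV-1 IIIB for 3 h at MOI 0.0055. They were seeded at 3 × 10^3 cells/well with 3-fold serial compound dilutions in triplicate, 0.5% DMSO final. After 5 days at 37 °C, cytopathic effect was read by CellTiter-Glo luminescence. EC50 came from non-linear regression of multiple data sets.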
For orientation: Protection from cytopathic effect is a common read-out in antiviral testing.

The nature of data set [2]: Cytotoxicity against human MT2 cells assessed as inhibition of cell proliferation after 5 days by luminescence assay. In kind it is cell-based. An outline of the steps:
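Uninfected MT-2 cells at 3 × 10^3 cells/well were run on replicate plates alongside the antiviral assay, with 3-fold serial compound dilutions in triplicate and 0.5% DMSO final. After 5 days at 37 °C, viability was read by CellTiter-Glo luminescence. CC50 came from non-linear regression of multiple data sets.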

Data set [3] is filed under the species Mus musculus. Kind of data set: Immunomodulatory activity in C57BL/6 mouse peritoneal cells assessed as inhibition of LPS-induced NO production at 25 uM after 24 hrs by Griess reagent method. In kind it is functional. In outline:
(§1)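 Peritoneal cells pooled from 4 female C57BL/6 mice (8–10 weeks) were seeded at 2 × 10^6 cells/mL in complete RPMI-1640 with 10% FBS, at 37 °C and 5% CO2. Compound was given alone or with IFN-γ (5000 pg/mL) or IFN-γ plus E. coli LPS (100 pg/mL) for 24 h. Supernatant nitrite was measured with Griess reagent (5 min, A540) against a nitrite calibration curve.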

Data set [4] is filed under the species Mus musculus. Briefly: Immunostimulatory activity in C57BL/6 mouse peritoneal cells assessed as stimulation of LPS-induced NO production at 25 uM after 24 hrs by Griess reagent method. It is filed as functional. An outline of the steps:
as §1
A general note: Griess reagent forms a coloured azo dye with nitrite.

Data set [5] in a line: Antiproliferative activity against human HepG2 after 72 hrs by XTT assay. In kind it is functional. Conditions: HepG. An outline of the steps: (§2)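 CCRF-CEM, HL-60 and HeLa S3 cells were grown in RPMI 1640 with 5% calf fetal serum, and Hep G2 cells in Eagle's MEM with 10% calf fetal serum. Cells were exposed to compound, and growth was ended 72 h after drug addition. Viability was then quantified by the XTT spectrophotometric assay.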
For orientation: Tetrazolium dyes change colour on reduction, which living cells bring about.

The subject of the next data set is HL-60. Briefly: Antiproliferative activity against human HL60 after 72 hrs by XTT assay. It is filed as functional, cell-based. Conditions: HL-60, 72 h. In outline:
as §2

Data set [6] is described as follows: Antiproliferative activity against human HeLaS3 after 72 hrs by XTT assay. Conditions: HeLa S3, 72 h. In kind it is functional. In outline: as §2
The next data set concerns CCRF-CEM. Briefly: Antiproliferative activity against human CCRF-CEM after 72 hrs by XTT assay. It is filed as functional, cell-based. An outline of the steps:
as §2

The structures appear in SMILES notation. The source made the active and inactive calls. The rule behind the calls is not given here. A value given as a limit tells only on which side of the number the result lay.

As a reminder, the EC50 is the midpoint of the concentration-response curve. Usually CC50 stands for the concentration at which the toxic effect on the cells reaches its halfway point. With `C[C@H](Cn1cnc2c(N)nc(F)nc21)OCP(=O)(O)O`, the EC50 in data set [1] was greater than 85300 nM. Moreover, the CC50 at 120 h in data set [2] was greater than 100000 nM.
As to `CCOC(=O)[C@H](C)NP(=O)(CO[C@H](C)Cn1cnc2c(N)nc(N)nc21)N[C@@H](C)C(=O)OCC`, in data set [1], the EC50 was 290 nM. Moreover, in data set [2], the CC50 at 120 h is greater than 100000 nM. For the same molecule, the inhibition entry in the data set filed under Mus musculus [3] is “inactive”. For the same molecule, in the data set filed under Mus musculus [4], the result was inactive.
Usually IC50 stands for the concentration at which inhibition is half-maximal. Read a high IC50 as weaker potency. Take `CCOC(=O)[C@H](C)NP(=O)(COCCn1cnc2c(=O)[nH]c(N)nc21)N[C@@H](C)C(=O)OCC`: the IC50 in data set [5] worked out at 2320 nM; with HL-60, 3020 nM; in data set [6] it was 3940 nM; in the data set on CCRF-CEM it was 1220 nM. The inhibition entry in the data set listed under Mus musculus [3] was “inactive”. Further, the outcome in the data set listed under Mus musculus [4] was inactive.
Take `CCOC(=O)[C@H](C)NP(=O)(COCCn1cnc2c(NC3CCCCCCC3)nc(N)nc21)N[C@@H](C)C(=O)OCC`: the inhibition result in the data set filed under Mus musculus [3] is “inactive”. The result in the data set listed under Mus musculus [4] was inactive.
In the case of `CCOC(=O)[C@H](C)NP(=O)(CO[C@H](CF)Cn1cnc2c(N)ncnc21)N[C@@H](C)C(=O)OCC`, in data set [1], the EC50 is 540 nM. For the same molecule, the CC50 at 120 h in data set [2] was greater than 100000 nM. Moreover, in the data set listed under Mus musculus [3], the inhibition entry is “inactive”. The outcome in the data set listed under Mus musculus [4] was inactive.
As to `CCOC(=O)[C@H](C)NP(=O)(COCCOc1cc(N)nc(N)n1)N[C@@H](C)C(=O)OCC`, in data set [1], the EC50 was determined as 1130 nM. In addition, the CC50 at 120 h in data set [2] worked out at 73300 nM. In the data set filed under Mus musculus [3], the inhibition result is “inactive”. For the same molecule, in the data set listed under Mus musculus [4], the result was inactive.
`CCOC(=O)[C@H](C)NP(=O)(CO[C@H](CF)Cn1cnc2c(NC3CC3)nc(N)nc21)N[C@@H](C)C(=O)OCC`: the EC50 in data set [1] was found to be 10700 nM. For the same molecule, in data set [2], the CC50 at 120 h is greater than 100000 nM. In addition, the inhibition result in the data set filed under Mus musculus [3] was “inactive”. Also, the outcome in the data set filed under Mus musculus [4] was inactive.
Take `Nc1nc(NC2CC2)c2ncn(C[C@@H](CF)OCP(=O)(O)O)c2n1`: the EC50 in data set [1] was found to be 13200 nM. For the same molecule, the CC50 at 120 h in data set [2] was greater than 100000 nM.
On to `C[C@H](Cn1cnc2c(N)nc(N)nc21)OCP(=O)(O)O`, for which the EC50 in data set [1] was 940 nM. Further, in data set [2], the CC50 at 120 h was greater than 100000 nM.
`CCOC(=O)[C@H](C)NP(=O)(COCCn1cnc2c(NC3CC3)nc(N)nc21)N[C@@H](C)C(=O)OCC` [RABACFOSADINE]: the IC50 in data set [5] was found to be 1740 nM; in the data set on HL-60, 780 nM; in data set [6] it was 2150 nM; with CCRF-CEM, 480 nM. Further, the inhibition result in the data set listed under Mus musculus [3] is “inactive”. Besides, the result in the data set listed under Mus musculus [4] was inactive.
In the case of `CCOC(=O)[C@H](C)NP(=O)(CO[C@H](C)Cn1cnc2c(N)nc(F)nc21)N[C@@H](C)C(=O)OCC`, in data set [1], the EC50 is 5510 nM. The CC50 at 120 h in data set [2] was greater than 100000 nM. The inhibition entry in the data set listed under Mus musculus [3] is “inactive”. In the data set listed under Mus musculus [4], the result was inactive.
